Screening data as filed in PubChem.
mABHD4 FP – inhibitors of mouse ABHD4. Q8VD66. purified mABHD4, FP-Rh probe fluorescence polarization. inhibition, % at 8.92 µM. hit rate 0.54% among 370,000. AID 720543;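 active means inhibition exceeding the mean over every tested compound plus 3 SD, cut at about 30% in these data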;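 further: 0% = plate median of compound wells and 100% = S159A mutant with DMSO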
Target sequence (Q8VD66 whole entry, looked up): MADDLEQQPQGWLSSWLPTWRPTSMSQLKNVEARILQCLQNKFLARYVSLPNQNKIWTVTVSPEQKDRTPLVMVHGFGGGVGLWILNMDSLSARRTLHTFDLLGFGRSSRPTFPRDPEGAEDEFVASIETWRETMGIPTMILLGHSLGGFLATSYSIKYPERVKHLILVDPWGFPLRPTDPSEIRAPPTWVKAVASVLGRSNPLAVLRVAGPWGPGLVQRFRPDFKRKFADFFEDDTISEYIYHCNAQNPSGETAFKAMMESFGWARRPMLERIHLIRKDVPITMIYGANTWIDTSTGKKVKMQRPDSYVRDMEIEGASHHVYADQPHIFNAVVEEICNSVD
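assay system = mABHD4 protein | compound dosing = single nominal dose of 8.92 µM, 0.89% DMSO final | read-out basis = percent inhibition of probe binding, normalized to plate controls | schedule = Enzyme–compound pre-incubation 45 min, then probe 60 min, both 25 °C | detection = fluorescence polarization, excitation 525 nm, emission 598 nm, BODIPY TMR filters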
DDE Tn6 FP inh – inhibitors of Tn6 peptide binding to human fibrin DD(E) | P02675 | Fibrin DD(E) TRITC-Tn6 fluorescence polarization displacement | inhibition, % at 8.3 µM | hit rate 0.21% among 370,000 | AID 720509;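 active means inhibition above a per-campaign cutoff: mean of compounds within control limits plus 3 SD, cut at about 15% in these data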;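 further: 0% = median of all compound wells on the plate and 100% = blocking peptide control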
DDE Tn7 FP inh – disrupts Tn7 cyclic peptide binding to fibrin D-Dimer-E complex. P02675. FP displacement of FITC-Tn7 peptide from fibrin DD(E); 0% = median of compound wells per plate. inhibition, % at 8.3 µM. hit rate 0.13% among 370,000;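 active means inhibition above the mean of compounds falling within the control limits plus 3 SD of them, cut at about 14% in these data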;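 further: 0% = plate median of compound wells and 100% = 10 µM Aha-Tn7 peptide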
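Assay system: Fibrin-DD(E) protein isolated from polymerized human fibrin clots; read-out basis: percent inhibition; medium: Tris/NaCl/CaCl2 buffer, pH 7.8; signal: FP measurement; incubation: 10 min plus 3 h, room temperature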
HTRA1 inh – inhibitors of human serine peptidase HTRA1; Q92743; recombinant HTRA1, FP-rhodamine activity-based probe, fluorescence polarization; inhibition, % at 5.96 µM; hit rate 0.5% among 340,000; AID 504803; in the data active means inhibition above about 36%;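 further: 0% = enzyme with DMSO and 100% = wells lacking enzyme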
TCR CD3 inh – inhibitors of human TCR-CD3 interaction; inhibition, % at 9.4 µM; hit rate 0.37% among 360,000; TAMRA-labeled TCR probe fluorescence, biochemical;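 further: recombinant mutant TCR 2C K166C tagged with TAMRA read by polarization; 0% = receptor in buffer alone and 100% = receptor with positive control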
BSA TAMRA ctr – interferes with TAMRA-BSA probe, flagging TCR-CD3 hits; shares compounds with TCR CD3 inh; TAMRA-labeled BSA probe fluorescence counterscreen; inhibition, % at 9.4 µM; hit rate 10% among 1,200; AID 652035; in the data active means inhibition above about 23%;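 further: 0% = buffer low control and 100% = reference high control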
TCR-CD3 inh conf – TCR-CD3 interaction inhibition, confirmation. shares compounds with TCR CD3 inh. TAMRA-labeled TCR probe fluorescence binding assay. inhibition, % at 9.4 µM. hit rate 48% among 1,200. AID 652036
An asterisk follows results filed as active; · = no result shown. Only some compounds are listed: those with a hit (about 1.3% of all), similar ones and a draw of the others. Unless noted, no stated cut-off is given here; in the data, active means inhibition above about 19%; inactive means the rest.

SMILES	mABHD4 FP	DDE Tn6 FP inh	DDE Tn7 FP inh	HTRA1 inh	TCR CD3 inh	BSA TAMRA ctr	TCR-CD3 inh conf
CCN(CC(=O)NCc1ccc(Cl)cc1)C(=O)c1cc2ccccc2o1	-7	0	-2	-13	8	·	·
NC(=O)c1ccc(NC(=O)COC(=O)c2c3c(nc4ccccc24)/C(=C\c2cccs2)CCC3)cc1	-45	5	2	-42	20*	-9	-3
C=C(C)c1cccc(C(C)(C)NC(=O)NNC(=O)c2ccccc2O)c1	9	2	4	20	31*	-17	15
O=S(=O)(c1ccc(F)cc1)N1CCN(Cc2cc3c(cc2Br)OCCO3)CC1	-19	0	9	-11	1	·	·
CC(=O)Nc1nnc(COc2ccc(Cl)cc2)s1	0	-1	-8	-1	0	·	·
C=CCNC(=S)NNC(=O)c1cccn(Cc2ccc(Cl)cc2Cl)c1=O	15	-2	-5	10	20*	-9	14
CC(=O)N1c2ccc(S(=O)(=O)N(C)c3cc(C)ccc3C)cc2CC1C (stereo unspecified)	-4	3	1	-2	4	·	·
COc1ccc(CC(=O)Nc2nc3ccc(F)cc3s2)cc1S(=O)(=O)N1CCOCC1	-1	-1	1	-11	-2	·	·
O=C(CC1SC(=O)NC1=O)Oc1ccc(/C=N/NC(=O)c2ccccc2O)cc1 (stereo unspecified)	6	-5	-1	10	32*	-15	11
CC1=NNC(=O)C1C(c1ccc(Cl)cc1)C(C#N)C#N (stereo unspecified)	-8	4	-3	·	-12	·	·
CCCC1(C(=O)O)NC(c2ccccc2O)C2C(=O)N(c3cccc(Cl)c3)C(=O)C21 (stereo unspecified)	6	3	7	-4	4	·	·
Oc1c(N=Nc2nn[nH]n2)ccc2ccccc12	26	1	-3	·	37*	146*	104*
O=S(=O)(NN=C1CCCCC1)c1ccccc1	-6	-5	-1	8	-11	·	·
O=C(O)c1cccc(N2C(=O)/C(=C/c3ccc(SCc4ccc(Cl)cc4)o3)SC2=S)c1	32*	-8	2	1	20*	-16	7
Cc1nn2c(-c3cccc(NC(=O)c4ccco4)c3)nnc2c2ccccc12	-20	12	0	-33	20*	0	9
CCC1(c2ccccc2)NC(=O)N(CC(=O)Nc2ccc3c(c2)CCC3)C1=O (stereo unspecified)	-7	-4	-1	-7	-3	·	·
Cc1cc(NC(=O)COC(=O)c2ccc(C)c(C)c2)no1	-1	2	6	-2	0	·	·
CCN(CC)CCC(c1cc(OC)c(OC)c(OC)c1)c1c(OC)cc(OC)c2ccc(=O)oc12 (stereo unspecified)	0	12	2	-3	96*	7	0
O=C(CNC(=O)c1cccc(Br)c1)N/N=C/c1cc(Br)cc(Br)c1O	7	-7	-4	17	48*	-13	36*
O=C(NNC(=O)c1ccccc1OCc1ccc(F)cc1)c1ccccc1O	5	-4	2	25	25*	-18	23*
O=C(Cc1ccccc1)Nc1ccc(NC(=O)Cc2ccccc2)c(Cl)c1	6	1	4	2	-9	·	·
CN(C)c1ccc(C(=O)N/N=C/c2cc(Br)cc(Br)c2O)cc1	20	-3	-2	·	33*	0	43*
COc1ccccc1CN1C2CCCC1CC(NC(=O)/C=C/c1ccccc1)C2 (stereo unspecified)	-2	2	7	·	3	·	·
CCCCc1nnc(NC(=O)COC)s1	0	-5	-2	-4	-10	·	·
OCC[C@@H]1C[C@H](O)[C@@H](O)[C@@]2(OCc3ccccc32)O1	4	-1	-4	-2	7	·	·
SMILES	mABHD4 FP	DDE Tn6 FP inh	DDE Tn7 FP inh	HTRA1 inh	TCR CD3 inh	BSA TAMRA ctr	TCR-CD3 inh conf
O=C(Oc1c(CN2CCOCC2)cc(Cl)c2cccnc12)c1ccc(F)cc1	6	-4	-12	30	7	·	·
Cc1cc2oc3ccc(NCCCn4ccnc4)cc3c(=O)c2cc1C	13	-9	-13	3	35*	1	20*
O=C(Cc1ccccc1)N/N=C/c1cc(Br)cc(Br)c1O	7	-2	-1	20	23*	-7	25*
COc1ccc(C(C)=NNC(=O)c2cccc(S(=O)(=O)N3CCCC3)c2)cc1	6	5	1	-3	4	·	·
COc1cccc(S(=O)(=O)NCc2ccc(C(=O)Nc3ccc(Cl)c(Cl)c3)cc2)c1	-17	-2	-7	-38	35*	-1	6
Cc1cnc(C(=O)OCc2nc3ccsc3c(=O)[nH]2)cn1	5	4	2	-1	28*	-13	16
COc1ccc(CNCC(O)(c2ccccc2)c2ccccc2)cc1OC	-5	-4	2	-6	1	·	·
O=C(Oc1ccccc1C(=S)N1CCOCC1)c1ccc([N+](=O)[O-])cc1[N+](=O)[O-]	0	-2	-1	8	2	·	·
O=C(CN1CCN(S(=O)(=O)c2cc(C(F)(F)F)ccc2Cl)CC1)N1CCc2ccccc2C1	2	4	0	-8	4	·	·
COc1ccccc1/C=N/N1C(=O)c2cccc3cccc(c23)C1=O	23	9	9	13	32*	33*	19*
C=CCNc1sc(C(=O)c2ccccc2)c(N)c1-c1nc2ccccc2s1	·	·	·	31	·	·	·
COc1ccccc1OCC(=O)N/N=C/C=C/c1ccc([N+](=O)[O-])o1	24	1	-2	0	27*	-1	1
CCC(C)(C)NC(=O)Cc1ccc(Cl)cc1	1	6	-5	·	33*	-7	-1
COc1ccc(CNC(=O)CNS(=O)(=O)c2cccc(C#N)c2)cc1OC	2	-6	5	6	2	·	·
Oc1c(C=Nc2cccc3cccnc23)sc2ccccc12	-66	10	-44	·	29*	60*	28*
CCN(CCNc1ccc(Cl)cc1[N+](=O)[O-])C(=O)c1cc([N+](=O)[O-])c(N(C)C)cc1OC	4	-1	3	0	0	·	·
Cc1cn([C@H]2C[C@H](O)[C@@H](CNCc3cnc(N4CCOCC4)s3)O2)c(=O)[nH]c1=O	3	3	-2	4	-8	·	·
COCCNC(=O)CN(C(=O)CCC(=O)Nc1nccs1)c1ccc2c(c1)OCO2	-5	4	-9	-5	4	·	·
Cc1nc(S/C(=C/c2ccc(OCc3ccc(C(=O)O)cc3)cc2)C(=O)O)n[nH]1	-21	2	6	-4	22*	-6	32*
O=C1NC(c2ccc(Cl)cc2)=COc2ccccc21	-6	5	5	-1	-7	·	·
